Results on six molecules are retold here after ChEMBL document CHEMBL5712908, “A genome-wide RNAi screen reveals essential therapeutic targets of breast cancer stem cells” (2019).

The structures appear in SMILES notation. The source made the active and inactive calls. No cut-off for these calls is given here.

The target of assay [1] is Runt-related transcription factor 1 (Homo sapiens) (UniProt Q01196). Briefly: Inhibition of RUNX1 in human MDA-MB-436 cells assessed as K-score by measuring ALDHbr cells by LSR2 cytometer. Format: cell-based. Put shortly:
(§1)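 Cell lines exposed for 72 h in adherent culture to a range of concentrations centred on the MTS-derived IC50. ALDHbr proportion measured by ALDEFLUOR flow cytometry (LSR2). K-score is the linear regression coefficient, on log10-transformed doses, between the untreated condition and the dose predicted to give a 50% decrease or increase in ALDHbr proportion versus control.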

For assay [2] the target is unchanged. Briefly: Inhibition of RUNX1 in human S68 cells assessed as K-score by measuring ALDHbr cells by LSR2 cytometer. Format: cell-based. Put shortly: as §1
The target is the same in assay [3]. Put plainly: Inhibition of RUNX1 in human BrCa-MZ-01 cells assessed as K-score by measuring ALDHbr cells by LSR2 cytometer. In kind it is cell-based. The procedure, abridged: as §1
Assay [4] shares this target. Put plainly: Inhibition of RUNX1 in human SUM159 cells assessed as K-score by measuring ALDHbr cells by LSR2 cytometer. Format: cell-based. The procedure, abridged:
as §1

For assay [5] the target is unchanged. Put plainly: Inhibition of RUNX1 in human SUM149 cells assessed as K-score by measuring ALDHbr cells by LSR2 cytometer. In kind it is cell-based. Put shortly: as §1
The subject of assay [6] is SUM-159-PT. Briefly: Anticancer activity against human SUM159 cells assessed as decrease in primary tumor sphere formation incubated for 72 hrs by Extreme limiting dilution analysis. Format: functional, cell-based. Put shortly: (§2)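 Cells drug-treated in adherent culture for 72 h, then plated as single cells in ultra-low attachment 96-well plates in serum-free mammary epithelium basal medium. Plating at 25/10/5/3/2/1 cells per well, 18–36 wells per condition. Wells with ≥1 sphere after 10 days scored positive. Secondary spheres were made by dissociating primary spheres. Frequency by ELDA; n = 4; pairwise chi-square test.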

Assay [7] concerns SUM-159-PT. Briefly: Anticancer activity against human SUM159 cells assessed as decrease in secondary tumor sphere formation incubated for 72 hrs by Extreme limiting dilution analysis. Format: functional, cell-based. The procedure, abridged:
as §2

Assay [8] concerns SUM-159-PT. Briefly: Anticancer activity against human SUM159 cells assessed as decrease primary tumor sphere formation at 2 nM incubated for 72 hrs by Extreme limiting dilution analysis. In kind it is functional, cell-based. Put shortly: (§3)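 Cells given drug (2 nM when combined with other agents) for 72 h in adherent culture, then plated as single cells in ultra-low attachment 96-well plates in serum-free mammary epithelium basal medium at 25/10/5/3/2/1 cells per well (18–36 wells per condition). Wells holding ≥1 sphere at 10 days scored positive. Sphere-forming frequency by extreme limiting dilution analysis, pairwise chi-square, n = 4.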

The test system of assay [9] is SUM149PT. Briefly: Anticancer activity against human SUM149 cells assessed as decrease in ALDHbr cells at 2 nM by LSR2 cytometer analysis. In kind it is functional, cell-based. Put shortly: (§4)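 Cells continuously exposed to drug for 72 h in adherent culture; single-cell suspensions stained with ALDEFLUOR kit and ALDH-high population measured by flow cytometry (LSR2) against a DEAB control. Residual ALDHbr proportion reported (n = 8), mean ± SD, Student's t-test.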

Assay [10] deals with SUM149PT. Put plainly: Anticancer activity against human SUM149 cells assessed as decrease primary tumor sphere formation at 2 nM incubated for 72 hrs by Extreme limiting dilution analysis. Format: functional, cell-based. Put shortly: as §3
For assay [11], the system named is SUM-159-PT. Briefly: Anticancer activity against human SUM159 cells assessed as decrease in ALDHbr cells at 2 nM by LSR2 cytometer analysis. Format: functional, cell-based. Put shortly:
as §4

In assay [12] the test system is SUM149PT. Briefly: Antitumor activity against human SUM149 cells assessed as K-score by measuring ALDHbr cells by LSR2 cytometer. In kind it is functional. The procedure, abridged: as §1
The next assay has as its system MDA-MB-436. Put plainly: Antitumor activity against human MDA-MB-436 cells assessed as K-score by measuring ALDHbr cells by LSR2 cytometer. In kind it is functional. The procedure, abridged:
as §1

Assay [13] in a line: Antitumor activity against human S68 cells assessed as K-score by measuring ALDHbr cells by LSR2 cytometer. Format: functional. Put shortly:
as §1

A short description of assay [14]: Antitumor activity against human BrCa-MZ-01 cells assessed as K-score by measuring ALDHbr cells by LSR2 cytometer. Format: functional. The procedure, abridged: as §1
For assay [15], the system named is SUM-159-PT. Put plainly: Antitumor activity against human SUM159 cells assessed as K-score by measuring ALDHbr cells by LSR2 cytometer. In kind it is functional. Put shortly:
as §1

Assay [16] concerns the target Histone acetyltransferase p300 (Homo sapiens) (UniProt Q09472). Briefly: Inhibition of EP300 in human SUM149 cells assessed as K-score by measuring ALDHbr cells by LSR2 cytometer. In kind it is cell-based. Put shortly: (§5)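 Breast cancer lines exposed continuously for 72 h in adherent culture to a range of doses centred on the MTS-derived IC50 (72 h MTS, absorbance 540 nm). ALDHbr fraction measured by ALDEFLUOR flow cytometry (LSR2) with DEAB control. K-score = linear regression coefficient between untreated condition and the log10 dose at which ALDHbr proportion changes by 50% versus control.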

Assay [17] shares this target. Put plainly: Inhibition of EP300 in human MDA-MB-436 cells assessed as K-score by measuring ALDHbr cells by LSR2 cytometer. In kind it is cell-based. Put shortly: as §5
Assay [18] shares this target. Briefly: Inhibition of EP300 in human S68 cells assessed as K-score by measuring ALDHbr cells by LSR2 cytometer. In kind it is cell-based. Put shortly:
as §5

For assay [19] the target is unchanged. Put plainly: Inhibition of EP300 in human BrCa-MZ-01 cells assessed as K-score by measuring ALDHbr cells by LSR2 cytometer. Format: cell-based. Put shortly: as §5
The target is the same in assay [20]. Briefly: Inhibition of EP300 in human SUM159 cells assessed as K-score by measuring ALDHbr cells by LSR2 cytometer. Format: cell-based. The procedure, abridged: as §5

Chain of Runt-related transcription factor 1 (Homo sapiens) (Q01196 whole entry): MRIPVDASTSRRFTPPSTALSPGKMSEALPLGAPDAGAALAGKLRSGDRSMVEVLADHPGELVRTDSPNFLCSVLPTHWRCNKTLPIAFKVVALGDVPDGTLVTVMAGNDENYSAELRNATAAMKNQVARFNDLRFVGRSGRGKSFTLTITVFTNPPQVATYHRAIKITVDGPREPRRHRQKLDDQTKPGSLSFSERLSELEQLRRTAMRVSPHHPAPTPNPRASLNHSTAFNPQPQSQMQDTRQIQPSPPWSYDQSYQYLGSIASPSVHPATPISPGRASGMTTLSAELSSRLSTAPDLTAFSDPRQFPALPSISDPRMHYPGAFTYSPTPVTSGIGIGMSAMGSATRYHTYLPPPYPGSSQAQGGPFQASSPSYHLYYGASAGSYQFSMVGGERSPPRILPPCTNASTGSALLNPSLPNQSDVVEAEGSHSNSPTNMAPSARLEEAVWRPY
Chain of Histone acetyltransferase p300 (Homo sapiens) (Q09472 whole entry): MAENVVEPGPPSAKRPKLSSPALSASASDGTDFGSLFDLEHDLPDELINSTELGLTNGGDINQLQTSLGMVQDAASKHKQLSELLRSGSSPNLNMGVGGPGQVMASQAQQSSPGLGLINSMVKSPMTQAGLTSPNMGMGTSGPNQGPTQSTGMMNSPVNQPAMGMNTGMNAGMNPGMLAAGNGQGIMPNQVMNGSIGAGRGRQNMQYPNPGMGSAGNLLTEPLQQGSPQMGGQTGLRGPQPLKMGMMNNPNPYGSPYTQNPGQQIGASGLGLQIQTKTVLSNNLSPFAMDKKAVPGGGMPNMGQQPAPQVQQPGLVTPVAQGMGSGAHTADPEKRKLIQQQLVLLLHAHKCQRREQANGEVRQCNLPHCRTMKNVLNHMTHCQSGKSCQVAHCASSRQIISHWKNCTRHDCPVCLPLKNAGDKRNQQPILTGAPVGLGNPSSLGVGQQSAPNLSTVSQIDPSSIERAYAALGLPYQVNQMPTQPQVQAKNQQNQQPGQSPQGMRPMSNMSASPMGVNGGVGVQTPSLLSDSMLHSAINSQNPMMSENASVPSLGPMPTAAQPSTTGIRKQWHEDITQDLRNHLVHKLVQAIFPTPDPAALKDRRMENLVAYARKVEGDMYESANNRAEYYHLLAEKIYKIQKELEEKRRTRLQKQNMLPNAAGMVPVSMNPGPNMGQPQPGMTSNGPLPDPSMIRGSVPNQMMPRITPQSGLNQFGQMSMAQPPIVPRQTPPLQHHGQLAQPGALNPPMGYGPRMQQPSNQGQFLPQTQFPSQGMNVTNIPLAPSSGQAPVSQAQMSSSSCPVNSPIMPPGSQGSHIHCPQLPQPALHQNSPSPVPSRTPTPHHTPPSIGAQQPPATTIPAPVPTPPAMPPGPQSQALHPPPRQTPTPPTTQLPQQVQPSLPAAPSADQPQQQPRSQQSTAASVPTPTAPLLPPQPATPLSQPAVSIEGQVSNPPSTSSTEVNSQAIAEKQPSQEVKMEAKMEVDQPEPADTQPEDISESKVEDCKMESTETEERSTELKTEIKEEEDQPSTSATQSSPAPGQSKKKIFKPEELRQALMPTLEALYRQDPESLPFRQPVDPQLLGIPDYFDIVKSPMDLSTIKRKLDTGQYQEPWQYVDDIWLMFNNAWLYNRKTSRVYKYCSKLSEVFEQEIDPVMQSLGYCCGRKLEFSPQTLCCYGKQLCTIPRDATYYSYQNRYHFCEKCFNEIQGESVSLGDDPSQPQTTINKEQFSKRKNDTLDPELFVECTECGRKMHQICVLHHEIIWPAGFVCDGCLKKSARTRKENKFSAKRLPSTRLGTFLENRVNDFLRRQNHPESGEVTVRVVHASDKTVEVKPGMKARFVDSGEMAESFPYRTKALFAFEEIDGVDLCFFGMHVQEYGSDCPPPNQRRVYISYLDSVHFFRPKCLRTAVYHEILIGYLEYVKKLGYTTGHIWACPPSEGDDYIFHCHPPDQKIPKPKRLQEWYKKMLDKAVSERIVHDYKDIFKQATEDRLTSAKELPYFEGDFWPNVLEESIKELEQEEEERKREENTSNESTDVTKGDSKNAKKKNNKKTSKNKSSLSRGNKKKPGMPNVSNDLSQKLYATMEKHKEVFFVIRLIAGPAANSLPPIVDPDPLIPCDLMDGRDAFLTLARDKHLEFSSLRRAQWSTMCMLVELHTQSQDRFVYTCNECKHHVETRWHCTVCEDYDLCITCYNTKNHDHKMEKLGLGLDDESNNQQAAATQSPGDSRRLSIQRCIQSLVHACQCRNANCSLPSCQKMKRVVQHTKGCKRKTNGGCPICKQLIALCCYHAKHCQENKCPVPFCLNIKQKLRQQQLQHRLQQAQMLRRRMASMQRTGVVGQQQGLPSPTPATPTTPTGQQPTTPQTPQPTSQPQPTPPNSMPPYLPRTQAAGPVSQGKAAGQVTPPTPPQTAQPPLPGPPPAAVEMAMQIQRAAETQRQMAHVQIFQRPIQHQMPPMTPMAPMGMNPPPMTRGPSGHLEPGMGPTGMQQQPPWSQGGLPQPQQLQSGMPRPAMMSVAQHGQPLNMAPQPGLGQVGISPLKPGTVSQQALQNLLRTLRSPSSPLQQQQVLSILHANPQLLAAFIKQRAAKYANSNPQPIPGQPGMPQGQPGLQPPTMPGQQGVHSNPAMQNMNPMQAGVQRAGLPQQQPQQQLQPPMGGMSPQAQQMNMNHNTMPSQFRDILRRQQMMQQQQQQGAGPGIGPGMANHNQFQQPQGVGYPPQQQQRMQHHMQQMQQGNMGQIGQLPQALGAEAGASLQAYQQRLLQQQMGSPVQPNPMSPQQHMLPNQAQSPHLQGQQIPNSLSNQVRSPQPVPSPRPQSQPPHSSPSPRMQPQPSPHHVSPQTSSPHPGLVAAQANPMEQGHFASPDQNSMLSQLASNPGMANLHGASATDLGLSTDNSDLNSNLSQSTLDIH

With `O=C1CN=C(c2ccc[nH]2)c2cc(Cl)ccc2N1`, the Activity in assay [1] is 0; in assay [2] it was -0.07; in [3], -0.04; in [4], 0.09; in assay [5], -0.04.

Turning to `CC#C[C@]1(O)CC[C@H]2[C@@H]3CCC4=CC(=O)CCC4=C3[C@@H](c3ccc(N(C)C)cc3)C[C@@]21C`, the outcome with SUM-159-PT [6] and in the assay with SUM-159-PT [7] was Active.

Consider `CC(=O)O[C@@]12CO[C@@H]1C[C@H](O)[C@@]1(C)C(=O)[C@H](O)C3=C(C)[C@@H](OC(=O)[C@H](O)[C@@H](NC(=O)OC(C)(C)C)c4ccccc4)C[C@@](O)([C@@H](OC(=O)c4ccccc4)[C@H]21)C3(C)C`, for which the outcome in the assay with SUM-159-PT [8], in the assay with SUM149PT [9], with SUM149PT [10] and in the assay on SUM-159-PT [11] was inactive.

For `CCN(CC)CCCC(C)Nc1ccnc2cc(Cl)ccc12` (stereo not drawn) [CHLOROQUINE], the Activity with SUM149PT [12] is reported as -0.01; with MDA-MB-436, -0.06; in [13], -0.02; in [14], -0.02; with SUM-159-PT [15], 0.04.

With `CCCc1cc(C)[nH]c(=O)c1CNC(=O)c1cc(-c2ccnc(N3CCN(C)CC3)c2)cc2c1cnn2C(C)C`, the outcome with SUM-159-PT [6] and in the assay with SUM-159-PT [7] was inactive.

Regarding `CCC(=O)N1CCOc2c(cc(-c3ccc(OC)c(OC)c3)cc2OC[C@H]2CCCN(C)C2)C1`, the Activity in [16] came to 0.1; in [17], 0.14; in assay [18], 0.22; in [19] it was 0.01; in assay [20], 0.02.
